In ChEMBL document CHEMBL1121585, “Inhibitors of phenylethanolamine N-methyltransferase and epinephrine biosynthesis. 1. Chloro-substituted 1,2,3,4-tetrahydroisoquinolines” (J Med Chem, 1980):

Assays:
Assay type in all cases: functional
[1] = system: Mus musculus; assay: Minimum active dose(MAD) for decrease in norepinephrine (NE) / epinephrine(E) ratio was measured in mice (po)
Procedure, shortened: (§1)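 Male Charles River mice, 30–40 g, groups of five. Oral dosing in 1% methylcellulose twice daily for 7 days, plus a final morning dose. Killed 2 h later; adrenals homogenised in 0.4 N HClO4 and alumina-extracted. E and NE measured.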

[2] = system: Mus musculus; assay: Maximum inactive dose(MID) for decrease in norepinephrine (NE) / epinephrine(E) was measured in mice (po); procedure, shortened: as §1
[3] = system: Rattus norvegicus; assay: Phenylethanolamine N-methyl-transferase inhibition determined as of [3H]epinephrine biosynthesis in rats at 50 mg/kg (po)
[4] = system: Mus musculus; assay: Minimum active dose(MAD) for decrease in norepinephrine (NE) / epinephrine(E) was measured in mice (po); procedure, shortened: as §1

SMILES | MAD [1] [mg/kg] | MID [2] [mg/kg] | inhibition in vivo at 50 mg/kg [3] [%] | MAD [4] [mg/kg]
Clc1cccc2c1CNCC2 | 7.5 | 2.5 | 45 | 
Clc1ccc2c(c1)CNCC2 | 12.5 | 7.5 | 78 | 
Clc1cc(Cl)c2c(c1Cl)CNCC2 |  | 100 | 16 | 
Clc1c(Cl)c(Cl)c2c(c1Cl)CCNC2 | 100 | 25 |  | 
Clc1ccc2c(c1Cl)CNCC2 |  | 2.5 |  | 5
Clc1cc2c(c(Cl)c1Cl)CNCC2 |  | 50 | 25 | 
